Measured values from ChEMBL document CHEMBL1144256, “Potent Kv1.3 inhibitors from correolide-modification of the C18 position” (Bioorg Med Chem Lett, 2005).

What was measured:
[1] = biological target: T1, Potassium voltage-gated channel subfamily A member 3 (Homo sapiens, UniProt P22001); experiment: Inhibition of voltage-gated potassium channel subunit Kv1.3 in chinese hamster ovary cells; format: functional, cell-based
How it was run: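 Depolarization-induced ⁸⁶Rb⁺ efflux measured in CHO cells stably transfected with human Kv1.3 channel (Rb_Kv functional assay), with short compound incubation; IC50 reported.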

[2] = biological target: T1, Potassium voltage-gated channel subfamily A member 3; experiment: Inhibitory activity against voltage-gated potassium channel subunit Kv1.3 of human T cells; format: functional, cell-based, T-cell
[3] = biological target: T1, Potassium voltage-gated channel subfamily A member 3; experiment: Relative T cell IC50 compared to IC50 for correolide assay; format: functional, cell-based
How it was run: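 Ratio of correolide IC50 to compound IC50 in the anti-CD3-stimulated human peripheral blood T cell proliferation assay; a larger value means greater potency.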

[4] = biological target: T1, Potassium voltage-gated channel subfamily A member 3; experiment: Inhibitory activity against voltage-gated potassium channel subunit Kv1.3; format: functional

T1 sequence (P22001 whole entry): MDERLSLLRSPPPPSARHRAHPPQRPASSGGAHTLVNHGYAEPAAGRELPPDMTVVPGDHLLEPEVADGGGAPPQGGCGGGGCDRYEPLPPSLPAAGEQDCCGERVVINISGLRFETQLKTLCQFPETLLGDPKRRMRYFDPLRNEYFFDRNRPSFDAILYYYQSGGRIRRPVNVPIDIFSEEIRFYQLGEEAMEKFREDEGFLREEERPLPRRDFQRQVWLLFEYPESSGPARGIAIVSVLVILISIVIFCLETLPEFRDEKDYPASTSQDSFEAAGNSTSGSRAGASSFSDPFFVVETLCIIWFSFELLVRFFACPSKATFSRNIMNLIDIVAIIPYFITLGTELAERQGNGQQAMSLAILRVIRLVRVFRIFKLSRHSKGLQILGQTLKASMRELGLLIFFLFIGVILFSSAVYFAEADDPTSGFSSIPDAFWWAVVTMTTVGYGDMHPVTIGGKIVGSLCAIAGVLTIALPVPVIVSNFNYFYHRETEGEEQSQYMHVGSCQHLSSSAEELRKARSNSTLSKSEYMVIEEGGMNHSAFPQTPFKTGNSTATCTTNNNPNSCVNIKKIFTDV

Row | SMILES | IC50 [1] [µM] | IC50 [2] [µM] | Ratio [3] | IC50 [4] [µM]
1 | C=C1C[C@@]2(O)C3CC[C@]4(C)C([C@H](OC(C)=O)[C@H](OC(C)=O)[C@@]5([C@@H](C)OC(C)=O)COC(=O)C=CC45)[C@@]3(C)[C@H](OC(C)=O)[C@H](OC(C)=O)[C@@]2(C)C2(C(=O)OC)O[C@H]12 (stereo partly drawn) [CORRELOID] | 0.1 | 0.184 |  | 
2 | CC(=O)O[C@H]1C2[C@@](C)(CCC3C(O)(c4ccccc4)C(C)=C[C@@H](OC(C)=O)[C@@]32C)C2C=CCOC[C@]2([C@@H](C)OC(C)=O)[C@H]1OC(C)=O (stereo partly drawn) | 2 |  |  | 
3 | CC(=O)O[C@H]1C2[C@@](C)(CCC3C(O)(CCCCc4ccccc4)C(C)=C[C@@H](OC(C)=O)[C@@]32C)C2C=CCOC[C@]2([C@@H](C)OC(C)=O)[C@H]1OC(C)=O (stereo partly drawn) | 0.27 |  |  | 
4 | C=CC[C@H](CC1(O)C(C)=C[C@@H](OC(C)=O)[C@@]2(C)C1CC[C@]1(C)C2[C@H](OC(C)=O)[C@H](OC(C)=O)[C@@]2([C@@H](C)OC(C)=O)COCC=CC12)c1ccccc1CC (stereo partly drawn) | 0.048 |  |  | 
5 | CC(=O)O[C@H]1C2[C@@](C)(CCC3C(O)(C[C@H](C)c4ccccc4)C(C)=C[C@@H](OC(C)=O)[C@@]32C)C2C=CCOC[C@]2([C@@H](C)OC(C)=O)[C@H]1OC(C)=O (stereo partly drawn) | 0.12 | 0.613 | 0.3 | 
6 | C=CCC1(O)C(C)=C[C@@H](OC(C)=O)[C@@]2(C)C1CC[C@]1(C)C2[C@H](OC(C)=O)[C@H](OC(C)=O)[C@@]2([C@@H](C)OC(C)=O)COCC=CC12 (stereo partly drawn) | 0.143 |  |  | 
7 | CC(=O)O[C@H]1C2[C@@](C)(CCC3C(=O)C(C)=C[C@@H](OC(C)=O)[C@@]32C)C2C=CCOC[C@]2([C@@H](C)OC(C)=O)[C@H]1OC(C)=O (stereo partly drawn) |  |  |  | 5.6
8 | C=C(CC1(O)C(C)=C[C@@H](OC(C)=O)[C@@]2(C)C1CC[C@]1(C)C2[C@H](OC(C)=O)[C@H](OC(C)=O)[C@@]2([C@@H](C)OC(C)=O)COCC=CC12)c1ccccc1S(=O)OC (stereo partly drawn) | 0.352 |  |  | 
9 | C=C1C[C@@]2(O)C3CC[C@]4(C)C([C@H](OC(C)=O)[C@H](OC(C)=O)[C@@]5([C@@H](C)OC(C)=O)COCC=CC45)[C@@]3(C)[C@H](OC(C)=O)[C@H](OC(C)=O)[C@@]2(C)C2(C(=O)OC)O[C@H]12 (stereo partly drawn) |  |  |  | 0.01
10 | CC(=O)O[C@H]1C2[C@@](C)(CCC3C(O)(C[C@@H](C)c4ccccc4)C(C)=C[C@@H](OC(C)=O)[C@@]32C)C2C=CCOC[C@]2([C@@H](C)OC(C)=O)[C@H]1OC(C)=O (stereo partly drawn) | 0.012 | 0.102 | 1.8 | 
11 | C=C(C[C@]1(O)C(C)=C[C@@H](OC(C)=O)[C@]2(C)C3[C@H](OC(C)=O)[C@H](OC(C)=O)[C@@]4([C@@H](C)OC(C)=O)COCC=CC4[C@]3(C)CCC21)c1ccccc1 (stereo partly drawn) | 0.019 | 0.131 | 1.4 | 
12 | C=C(CC1(O)C(C)=C[C@@H](OC(C)=O)[C@@]2(C)C1CC[C@]1(C)C2[C@H](OC(C)=O)[C@H](OC(C)=O)[C@@]2([C@@H](C)OC(C)=O)COCC=CC12)c1ccccc1[S+](C)[O-] (stereo in doubt; 35) | 0.259 |  |  | 
13 | CCc1ccccc1[C@H](CC)CC1(O)C(C)=C[C@@H](OC(C)=O)[C@@]2(C)C1CC[C@]1(C)C2[C@H](OC(C)=O)[C@H](OC(C)=O)[C@@]2([C@@H](C)OC(C)=O)COCC=CC12 (stereo partly drawn) | 0.012 |  |  | 
14 | C=C(CC1(O)C(C)=C[C@@H](OC(C)=O)[C@@]2(C)C1CC[C@]1(C)C2[C@H](OC(C)=O)[C@H](OC(C)=O)[C@@]2([C@@H](C)OC(C)=O)COCC=CC12)c1ccccc1SCC (stereo partly drawn) | 0.017 | 0.0317 | 5.8 | 
15 | C=CCCC1(O)C(C)=C[C@@H](OC(C)=O)[C@@]2(C)C1CC[C@]1(C)C2[C@H](OC(C)=O)[C@H](OC(C)=O)[C@@]2([C@@H](C)OC(C)=O)COCC=CC12 (stereo partly drawn) | 0.664 |  |  | 
16 | C=CC1(O)C(C)=C[C@@H](OC(C)=O)[C@@]2(C)C1CC[C@]1(C)C2[C@H](OC(C)=O)[C@H](OC(C)=O)[C@@]2([C@@H](C)OC(C)=O)COCC=CC12 (stereo partly drawn) | 1.81 |  |  | 
17 | CC(=O)O[C@H]1C2[C@@](C)(CCC3C(O)(C(C)Cc4ccccc4)C(C)=C[C@@H](OC(C)=O)[C@@]32C)C2C=CCOC[C@]2([C@@H](C)OC(C)=O)[C@H]1OC(C)=O (stereo partly drawn) | 0.2 |  |  | 
18 | CC(=O)O[C@H]1C2[C@@](C)(CCC3C(O)(CCC=C(C)C)C(C)=C[C@@H](OC(C)=O)[C@@]32C)C2C=CCOC[C@]2([C@@H](C)OC(C)=O)[C@H]1OC(C)=O (stereo partly drawn) | 0.021 |  |  | 
19 | C=C(CC1(O)C(C)=C[C@@H](OC(C)=O)[C@@]2(C)C1CC[C@]1(C)C2[C@H](OC(C)=O)[C@H](OC(C)=O)[C@@]2([C@@H](C)OC(C)=O)COCC=CC12)c1ccccc1SC (stereo partly drawn) | 0.014 | 0.0147 | 12.5 | 
20 | C=C(CC1(O)C(C)=C[C@@H](OC(C)=O)[C@@]2(C)C1CC[C@]1(C)C2[C@H](OC(C)=O)[C@H](OC(C)=O)[C@@]2([C@@H](C)OC(C)=O)COCC=CC12)c1ccccc1[S+](C)[O-] (stereo in doubt; 34) | 0.145 |  |  | 
21 | CC(=O)O[C@H]1C2[C@@](C)(CCC3C(O)(CC(C)(C)c4ccccc4)C(C)=C[C@@H](OC(C)=O)[C@@]32C)C2C=CCOC[C@]2([C@@H](C)OC(C)=O)[C@H]1OC(C)=O (stereo partly drawn) | 0.019 | 0.184 | 1 | 

Results, then the compound that gave them:

Row | IC50 [1] [µM] | IC50 [2] [µM] | Ratio [3] | IC50 [4] [µM] | SMILES
22 | 0.38 |  |  |  | CC(=O)O[C@H]1C2[C@@](C)(CCC3C(O)(Cc4ccccc4)C(C)=C[C@@H](OC(C)=O)[C@@]32C)C2C=CCOC[C@]2([C@@H](C)OC(C)=O)[C@H]1OC(C)=O (stereo partly drawn)
23 | 0.011 | 0.0511 | 3.6 |  | C=C(CC1(O)C(C)=C[C@@H](OC(C)=O)[C@@]2(C)C1CC[C@]1(C)C2[C@H](OC(C)=O)[C@H](OC(C)=O)[C@@]2([C@@H](C)OC(C)=O)COCC=CC12)c1ccccc1OC (stereo partly drawn)
24 | 0.074 | 0.245 | 0.75 |  | CC(=O)O[C@H]1C2[C@@](C)(CCC3C(O)(CCc4ccccc4F)C(C)=C[C@@H](OC(C)=O)[C@@]32C)C2C=CCOC[C@]2([C@@H](C)OC(C)=O)[C@H]1OC(C)=O (stereo partly drawn)
25 | 0.019 | 0.0256 | 7.2 |  | COc1ccccc1[C@H](C)C[C@]1(O)C(C)=C[C@@H](OC(C)=O)[C@]2(C)C3[C@H](OC(C)=O)[C@H](OC(C)=O)[C@@]4([C@@H](C)OC(C)=O)COCC=CC4[C@]3(C)CCC21 (stereo partly drawn)
26 | 0.031 |  |  |  | CC(=O)Oc1ccccc1CCC1(O)C(C)=C[C@@H](OC(C)=O)[C@@]2(C)C1CC[C@]1(C)C2[C@H](OC(C)=O)[C@H](OC(C)=O)[C@@]2([C@@H](C)OC(C)=O)COCC=CC12 (stereo partly drawn)
27 | 0.037 | 0.0123 | 15 |  | CCOc1ccccc1[C@H](C)CC1(O)C(C)=C[C@@H](OC(C)=O)[C@@]2(C)C1CC[C@]1(C)C2[C@H](OC(C)=O)[C@H](OC(C)=O)[C@@]2([C@@H](C)OC(C)=O)COCC=CC12 (stereo partly drawn)
28 | 0.021 | 0.0329 | 5.6 |  | C=CC[C@H](CC1(O)C(C)=C[C@@H](OC(C)=O)[C@@]2(C)C1CC[C@]1(C)C2[C@H](OC(C)=O)[C@H](OC(C)=O)[C@@]2([C@@H](C)OC(C)=O)COCC=CC12)c1ccccc1OC (stereo partly drawn)
29 | 0.028 | 0.0292 | 6.3 |  | CC[C@H](CC1(O)C(C)=C[C@@H](OC(C)=O)[C@@]2(C)C1CC[C@]1(C)C2[C@H](OC(C)=O)[C@H](OC(C)=O)[C@@]2([C@@H](C)OC(C)=O)COCC=CC12)c1ccccc1OC (stereo partly drawn)
30 | 0.026 | 0.428 | 0.43 |  | CC(=O)O[C@H]1C2[C@@](C)(CCC3C(O)(CCc4ccccc4O)C(C)=C[C@@H](OC(C)=O)[C@@]32C)C2C=CCOC[C@]2([C@@H](C)OC(C)=O)[C@H]1OC(C)=O (stereo partly drawn)
31 | 0.014 | 0.142 | 1.3 |  | COc1ccccc1CCC1(O)C(C)=C[C@@H](OC(C)=O)[C@@]2(C)C1CC[C@]1(C)C2[C@H](OC(C)=O)[C@H](OC(C)=O)[C@@]2([C@@H](C)OC(C)=O)COCC=CC12 (stereo partly drawn)
32 | 0.044 | 0.0255 | 7.2 |  | C=C(CC1(O)C(C)=C[C@@H](OC(C)=O)[C@@]2(C)C1CC[C@]1(C)C2[C@H](OC(C)=O)[C@H](OC(C)=O)[C@@]2([C@@H](C)OC(C)=O)COCC=CC12)c1ccccc1CC (stereo partly drawn)
33 | 0.087 | 1.84 | 0.1 |  | CC(=O)O[C@H]1C2[C@@](C)(CCC3C(O)(CCc4ccccc4C(F)(F)F)C(C)=C[C@@H](OC(C)=O)[C@@]32C)C2C=CCOC[C@]2([C@@H](C)OC(C)=O)[C@H]1OC(C)=O (stereo partly drawn)
34 | 0.028 | 0.0368 | 5 |  | CCc1ccccc1[C@H](C)CC1(O)C(C)=C[C@@H](OC(C)=O)[C@@]2(C)C1CC[C@]1(C)C2[C@H](OC(C)=O)[C@H](OC(C)=O)[C@@]2([C@@H](C)OC(C)=O)COCC=CC12 (stereo partly drawn)
35 | 0.026 | 0.46 | 0.4 |  | CC(=O)O[C@H]1C2[C@@](C)(CCC3C(O)(CCc4ccccc4)C(C)=C[C@@H](OC(C)=O)[C@@]32C)C2C=CCOC[C@]2([C@@H](C)OC(C)=O)[C@H]1OC(C)=O (stereo partly drawn)
36 | 0.15 |  |  |  | CC(=O)O[C@H]1C2[C@@](C)(CCC3C(O)(CCCc4ccccc4)C(C)=C[C@@H](OC(C)=O)[C@@]32C)C2C=CCOC[C@]2([C@@H](C)OC(C)=O)[C@H]1OC(C)=O (stereo partly drawn)
37 | 0.024 | 1.31 | 0.14 |  | COc1cccc(CCC2(O)C(C)=C[C@@H](OC(C)=O)[C@@]3(C)C2CC[C@]2(C)C3[C@H](OC(C)=O)[C@H](OC(C)=O)[C@@]3([C@@H](C)OC(C)=O)COCC=CC23)c1 (stereo partly drawn)
38 | 0.041 | 0.194 | 0.95 |  | CC(=O)O[C@H]1C2[C@@](C)(CCC3C(O)(CCc4ccccc4C)C(C)=C[C@@H](OC(C)=O)[C@@]32C)C2C=CCOC[C@]2([C@@H](C)OC(C)=O)[C@H]1OC(C)=O (stereo partly drawn)
39 | 0.034 | 0.08 | 2.3 |  | CCOc1ccccc1CCC1(O)C(C)=C[C@@H](OC(C)=O)[C@@]2(C)C1CC[C@]1(C)C2[C@H](OC(C)=O)[C@H](OC(C)=O)[C@@]2([C@@H](C)OC(C)=O)COCC=CC12 (stereo partly drawn)
40 | 0.13 |  |  |  | COc1ccc(CCC2(O)C(C)=C[C@@H](OC(C)=O)[C@@]3(C)C2CC[C@]2(C)C3[C@H](OC(C)=O)[C@H](OC(C)=O)[C@@]3([C@@H](C)OC(C)=O)COCC=CC23)cc1 (stereo partly drawn)
